The list is not random: actives were taken first. Their share in the collection is about 1.2%.
EBNA-1 inhibitor = blocks EBNA-1 binding to DNA; EBNA-1 DNA binding, fluorescence polarization; inhibition, % at 14.8 µM; 300,000 compounds, 0.34% hits; in the data active = inhibition above about 28%
HCV NS3 hel inh = blocks Hepatitis C virus NS3 helicase unwinding. NS3 helicase DNA unwinding, Cy5 molecular beacon fluorescence. inhibition, % at 10.9 µM. 290,000 compounds, 0.56% hits. AID 1800;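 active = inhibition above the mean of all tested compounds plus 3 SD, set per campaign, cut at about 35% in these data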
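Control set: DMSO versus 110 µM thioflavine S; Material: NS3 helicase fragment of HCV; Measured by: Cy5 fluorescence at 0 and 60 min, beacon hairpin quenching; Read-out basis: percent inhibition from t60/t0 fluorescence ratio; Times: reaction time 60 min, 25 °C; Repeats: single replicate; Compound dosing: single dose, 10.9 µM nominal final, DMSO 0.8% final.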
HCV core dimer = HCV core protein dimerization inhibition | TR-FRET GST/Flag-core106 dimerization, 1536-well | inhibition, % at 5 µM | 300,000 compounds, 0.33% hits;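 active = inhibition above the mean of all tested compounds plus 3 SD, set per screening campaign, cut at about 45% in these data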
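Material: Tagged HCV core106 pair (GST and Flag) | Amount: GST-core106 13.5 nM, Flag-core106 17 nM | Medium: KF-containing HEPES buffer, pH 7.45, DTT, CHAPS, BSA | Reagent: Eu donor and XL665 acceptor anti-tag antibodies | Schedule: 4 h at 22.5 °C | Technique: Time-resolved FRET, ex 340 nm, em 617 and 671 nm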
ZTA counter = ZTA (EBV) inhibition in EBNA-1 counter-screen; ZTA-DNA binding, fluorescence polarization; inhibition, % at 11 µM; 320,000 compounds, 0.15% hits; in the data active = inhibition above about 33%
Target sequence (P03206 whole entry, looked up): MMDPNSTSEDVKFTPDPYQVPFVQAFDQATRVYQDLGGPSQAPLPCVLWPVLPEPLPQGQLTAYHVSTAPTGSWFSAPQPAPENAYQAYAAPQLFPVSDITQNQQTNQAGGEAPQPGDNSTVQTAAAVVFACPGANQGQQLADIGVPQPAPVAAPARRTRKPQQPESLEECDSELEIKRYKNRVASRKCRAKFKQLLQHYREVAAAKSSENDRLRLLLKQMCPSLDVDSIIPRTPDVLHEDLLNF
NS3 hel confirm = HCV NS3 helicase inhibition, confirmation assay. inhibition, % at 10.9 µM. 1,600 compounds, 31% hits. NS3 helicase DNA unwinding, Cy5 molecular beacon fluorescence. shares compounds with HCV NS3 hel inh;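 active = inhibition above the mean of all tested compounds plus 3 SD, cutoff set per campaign, cut at about 36% in these data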
FID counter trip = counter-screen for HCV NS3 helicase inhibitors: DNA intercalator displacement | shares compounds with HCV NS3 hel inh | DNA fluorescent intercalator displacement, fluorescence | inhibition, % at 7.9 µM | 1,600 compounds, 4% hits | AID 1945; in the data active = inhibition above about 37%;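 also: higher means more displacement of ethidium bromide from the DNA hairpin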
DNA FID DR = DNA intercalator displacement in dose response. shares compounds with HCV NS3 hel inh. 120 tested, under 10 active. fluorescent intercalator displacement from DNA, fluorescence. IC50, µM; call rule not given here
Hits are given with their value; - = inactive; . = not tested or not shown; + = active, no number.

SMILES	EBNA-1 inhibitor	HCV NS3 hel inh	HCV core dimer	ZTA counter	NS3 hel confirm	FID counter trip	others
CC1=CC2=NC(=O)/C(=C\c3cc(C)n(-c4ccccc4)c3C)C(=N)N2O1	-	-	-	-	.	.
CCCCCC(=O)NC(=S)NC1C2CC3CC(C2)CC1C3 (stereo not drawn)	-	-	-	-	.	.
C/C(=N\NC(=O)c1cc2ccccc2cc1O)c1ccc(C)o1	-	47	-	-	-	-
COc1ccc2cc(-c3cc(C(=O)O)c4ccccc4n3)ccc2c1	-	39.7	-	-	45.2	-
C=COC(=O)CSc1nc(-c2cccs2)ccc1C#N	-	47.5	-	-	-	-
CC1(C)Cc2nc3sc(C(=O)O)c(N)c3cc2CS1	-	48	-	-	-	-
O=C1NC(=Nc2ccc3ccccc3c2)S/C1=C/c1ccco1	-	-	-	-	.	.
CCN(CC)c1ccc(N=Cc2ccc([N+](=O)[O-])o2)cc1	+	57	-	+	-	-
Nc1c(C(=O)Nc2ccc(F)cc2)sc2nc(-c3ccco3)ccc12	-	41	-	-	-	-
CCCC(NC(=O)COc1cc2c(c3oc(=O)c(C)c(C)c13)CCC(C)(C)O2)C(=O)O (stereo not drawn)	-	55	-	-	-	-
COc1cccc(OC)c1C(=O)OCC(=O)Nc1ccc(OC(F)(F)F)cc1	-	-	-	-	.	.
COc1cccc(CC2(CO)CCN(Cc3ccc(NC(C)=O)cc3)CC2)c1	-	-	-	-	.	.
Cc1ccc2c(c1)C=CC(C)(C)S2(=O)=O	-	-	-	-	.	.
COc1ccc([N+](=O)[O-])cc1NC(=O)CSc1ncccn1	-	-	-	-	.	.
COC(=O)c1cccc(Nc2cc(C)nc(-c3ccccc3O)n2)c1	-	-	-	-	.	.
O=c1ccc2c(-c3ccccc3)c3ccc(O)cc3oc-2c1	-	73	66	-	68	-	DNA FID DR=-
CCOc1ccccc1-c1c2cc(O)c(=O)cc-2oc2cc(O)c(O)cc12	.	52	.	.	94	-
O=C(CSc1cccc2cccnc12)Nc1cc(C(=O)O)cc(C(=O)O)c1	-	-	-	-	.	.
O=C(Nc1nc2c(F)cc(F)cc2s1)C1CC(=O)N(Cc2ccco2)C1 (stereo not drawn)	-	41	-	-	-	-
CCc1c(C)c2cc(Cl)c(O)c(CN(CC)CC)c2oc1=O	-	49	-	-	-	-
S=c1[nH]nc(-c2ccc(Cl)cc2)n1/N=C/C=C/c1ccco1	-	-	-	-	.	.
CC1CC2OC(=O)C3(C)CCCC(C)(C23)C1(O)CCc1ccoc1 (stereo not drawn)	-	-	-	-	.	.
Cc1ccc2c(c1)nnn2C1CCN(S(=O)(=O)c2ccc(C(=O)N(C)C)cc2)CC1	-	-	-	-	.	.
O=C(N/N=C/c1cc(Cl)c(O)c(Cl)c1)c1cc2c(ccc3ccccc32)o1	-	44.9	-	-	52.6	-	DNA FID DR=-
Cc1cc(C)nc(OC(C(=O)O)C(OCc2ccccc2)(c2ccccc2)c2ccccc2)n1 (stereo not drawn)	-	37	-	-	74	-
SMILES	EBNA-1 inhibitor	HCV NS3 hel inh	HCV core dimer	ZTA counter	NS3 hel confirm	FID counter trip	others
COc1ccccc1-c1nnc(SC/C(O)=C(\C#N)c2nc3ccccc3[nH]2)n1C1CCCCC1	-	-	-	-	.	.
Cc1nnc(SCC(=O)NC2CCCC2)n1C(C)C	-	-	-	-	.	.
O=C(O)c1cc(N/N=C/c2ccc(N3CCOCC3)s2)ccc1Cl	-	46.7	-	-	79.7	-
O=C(COC(=O)c1cc(-c2ccco2)nc2ccccc12)NCc1ccc2c(c1)OCO2	-	41	-	-	86	54
Cc1ccc(NC(=O)CSc2nnc(-c3ccco3)c(-c3ccco3)n2)cc1	-	42	51	-	87	-
Nc1c(C(=O)Nc2ccc(Br)cc2)sc2nc(-c3ccco3)ccc12	-	69	-	-	-	-
O=C(N/N=C/c1cc([N+](=O)[O-])ccc1O)C1CC1	-	-	-	-	.	.
Cc1cccc(C(=O)OCc2cc(=O)oc3c(C)c(C)ccc23)c1O	-	36.9	-	-	-	-
COc1ccccc1-n1cnnc1SC(C)C(=O)Nc1cccc([N+](=O)[O-])c1 (stereo not drawn)	-	-	-	-	.	.
O=C(N/N=C/c1cc(Br)c(O)c(Br)c1)c1cc2c(ccc3ccccc32)o1	.	-	.	.	.	.
O=C(CC1SC(=O)N(c2ccccc2)C1=O)Nc1cccc2ccccc12 (stereo not drawn)	-	46	-	-	-	-
Cc1ccccc1SCCNC(=O)CCc1ccccc1	-	-	-	-	.	.
CCOC(=O)N1CCC(N2CCCC(CO)(Cc3ccccc3C)C2)CC1 (stereo not drawn)	-	-	-	-	.	.
CC(C)OC(=O)CSc1nnc(-c2ccccn2)n1N	-	-	-	-	.	.
O=C(Nc1ccccc1)C1=C(O)CC(c2ccco2)CC1=Nc1ccccc1 (stereo not drawn)	-	-	-	-	.	.
CC[C@@]1(c2ccccc2OC)ON(c2ccccc2C(F)(F)F)C1=O	.	.	.	-	.	.
O=C(COC(=O)/C=C/c1ccco1)Nc1cccc([N+](=O)[O-])c1	-	38	-	-	-	-
Cc1ccccc1C(=O)Nc1cc(NC(=O)c2ccccc2C)cc(C(=O)O)c1	-	-	-	-	.	.
CC(=O)Oc1ccc(C23CC4CC(CC(C4)C2)C3)cc1C(=O)O	-	40.3	-	-	-	-
Cc1ccc(S(=O)(=O)NCCC(=O)NC(C)CCc2ccccc2)cc1 (stereo not drawn)	-	.	-	-	.	.
N#C/C(=C/c1ccc(Br)o1)C(N)=S	-	37	-	-	-	-
CC(/C=N/NC(=O)Cc1cc(=O)[nH][nH]1)=C\c1ccccc1	-	39.4	-	-	-	-
O=C(NCC1CCCO1)c1cc(S(=O)(=O)N2CCCC2)c(Cl)cc1Cl (stereo not drawn)	-	83	-	-	-	-
CCOC(=O)COc1ccc(/C=C2/C(=O)NN(c3ccc(F)cc3)C2=O)cc1OC	-	36.0	-	-	-	-
O=C(Nc1ccccc1)C1=C(O)CC(c2ccoc2)CC1=Nc1ccccc1 (stereo not drawn)	-	41	-	-	-	-
COc1ccccc1-c1nnc(NC(=O)c2ccc(S(=O)(=O)N3CCCC3)cc2)o1	-	53	-	-	-	-
CC(C)CCC(CCNCc1ccccn1)c1ccc(Cl)cc1 (stereo not drawn)	-	-	-	-	.	.
C/C(=N\NC(=O)CC1(C)OCCO1)c1cccs1	-	46	-	-	-	-
